Assay results as given in ChEMBL document CHEMBL2046311, “Design, synthesis, and molecular hybrids of caudatin and cinnamic acids as novel anti-hepatitis B virus agents” (Eur J Med Chem, 2012).
pIC50: −log10 of the molar value.

Columns and labels:
[1] = Selectivity index, ratio of CC50 for human HepG2(2.2.15) cells to IC50 for Hepatitis B virus infected in human HepG2(2.2.15) cells assessed as inhibition of viral surface antigen secretion; format: functional
Summary of the method: (§1)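 SI calculated as CC50 (MTT, HepG 2.2.15) divided by IC50 for the named read-out (HBV DNA by real-time PCR, or HBeAg or HBsAg secretion by ELISA), in the same cell line.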

[2] = system: Hepatitis B virus; assay: Antiviral activity against Hepatitis B virus infected in human HepG2(2.2.15) cells assessed as inhibition of viral e antigen secretion by ELISA; format: functional, organism-based
Summary of the method: (§2)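 HepG 2.2.15 cells in RPMI-1640 with 10% fetal calf serum at 37 °C, 5% CO2. Compounds dissolved in DMSO, culture DMSO below 2.5 μL/mL. Secreted HBeAg and HBsAg measured by ELISA. IC50 values are means of at least two experiments.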

[3] = system: Hepatitis B virus; assay: Antiviral activity against Hepatitis B virus infected in human HepG2(2.2.15) cells assessed as inhibition of viral DNA replication by PCR analysis; format: functional, organism-based
Summary of the method: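 HepG 2.2.15 cells grown in RPMI-1640 with 10% fetal calf serum, […] and penicillin/streptomycin at 37 °C, 5% CO2. Compounds added in DMSO, kept below 2.5 μL/mL. HBV DNA quantified by SYBR Green real-time PCR with HBV-specific primers spanning 541–591 bp. IC50 values are means of at least two experiments.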

[4] = Selectivity index, ratio of CC50 for human HepG2(2.2.15) cells to IC50 for Hepatitis B virus infected in human HepG2(2.2.15) cells assessed as inhibition of viral e antigen secretion; format: functional; summary of the method: as §1
[5] = system: Hepatitis B virus; assay: Antiviral activity against Hepatitis B virus infected in human HepG2(2.2.15) cells assessed as inhibition of viral surface antigen secretion by ELISA; format: functional, organism-based; summary of the method: as §2
[6] = Cytotoxicity against human HepG2(2.2.15) cells by modified-MTT assay; format: cell-based
Summary of the method: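 HepG 2.2.15 cells in RPMI-1640 with 10% fetal calf serum at 37 °C, 5% CO2. Compounds in DMSO, final DMSO below 2.5 μL/mL. Viability read by modified MTT method. CC50 is the mean of at least two experiments.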

[7] = Selectivity index, ratio of CC50 for human HepG2(2.2.15) cells to IC50 for Hepatitis B virus infected in human HepG2(2.2.15) cells assessed as inhibition of viral DNA replication; format: functional; summary of the method: as §1

Compound | Ratio CC50/IC50 [1] | pIC50 [2] | pIC50 [3] | Ratio CC50/IC50 [4] | pIC50 [5] | CC50 [6] | Ratio CC50/IC50 [7]
COc1cc(/C=C/C(=O)O[C@H]2CC[C@@]3(C)C(=CC[C@]4(O)[C@@H]3C[C@@H](OC(=O)/C=C(\C)C(C)C)[C@@]3(C)[C@]4(O)CC[C@@]3(O)C(C)=O)C2)cc(OC)c1 | >34.6 | 3.42 | 4.93 | >2.7 | 4.53 | > 1020 µM | >87.4
CC(=O)[C@]1(O)CC[C@@]2(O)[C@]1(C)[C@H](OC(=O)/C=C(\C)C(C)C)C[C@@H]1[C@@]3(C)CC[C@H](OC(=O)/C=C/c4ccc(Cl)cc4Cl)CC3=CC[C@]12O | >8.8 | 2.93 | 4.84 | >1.6 | 3.67 | > 1890 µM | >130.3
CC(=O)[C@]1(O)CC[C@@]2(O)[C@]1(C)[C@H](OC(=O)/C=C(\C)C(C)C)C[C@@H]1[C@@]3(C)CC[C@H](OC(=O)/C=C/c4ccc(C=O)cc4)CC3=CC[C@]12O | 1.7 | 4.72 | 5.20 | 2.1 | 4.63 | 40.2 µM | 6.3
CC(=O)[C@]1(O)CC[C@@]2(O)[C@]1(C)[C@H](OC(=O)/C=C(\C)C(C)C)C[C@@H]1[C@@]3(C)CC[C@H](OC(=O)/C=C/c4ccc(Cl)c([N+](=O)[O-])c4)CC3=CC[C@]12O | 47.3 | 4.10 | 5.20 | 5.7 | 5.02 | 450 µM | 71.3
COc1ccccc1/C=C/C(=O)O[C@H]1CC[C@@]2(C)C(=CC[C@]3(O)[C@@H]2C[C@@H](OC(=O)/C=C(\C)C(C)C)[C@@]2(C)[C@]3(O)CC[C@@]2(O)C(C)=O)C1 | >36.9 | 3.12 | 5.14 | >3.1 | 4.19 | > 2370 µM | >324.1
CC(=O)[C@]1(O)CC[C@@]2(O)[C@]1(C)[C@H](OC(=O)/C=C(\C)C(C)C)C[C@@H]1[C@@]3(C)CC[C@H](OC(=O)/C=C/c4cccc(C)c4)CC3=CC[C@]12O | >54.7 | 3.88 | 5.14 | >10.5 | 4.59 | > 1390 µM | >192.6
CC(=O)[C@]1(O)CC[C@@]2(O)[C@]1(C)[C@H](OC(=O)/C=C(\C)C(C)C)C[C@@H]1[C@@]3(C)CC[C@H](OC(=O)/C=C/c4ccc5c(c4)OCO5)CC3=CC[C@]12O | >176.7 | 4.36 | 5.19 | >37.9 | 5.03 | > 1660 µM | >256.7
COc1cccc(/C=C/C(=O)O[C@H]2CC[C@@]3(C)C(=CC[C@]4(O)[C@@H]3C[C@@H](OC(=O)/C=C(\C)C(C)C)[C@@]3(C)[C@]4(O)CC[C@@]3(O)C(C)=O)C2)c1 | >102 | 4.60 | 5.35 | >43.3 | 4.98 | > 1080 µM | >241.2
CC(=O)[C@]1(O)CC[C@@]2(O)[C@]1(C)[C@H](OC(=O)/C=C(\C)C(C)C)C[C@@H]1[C@@]3(C)CC[C@H](OC(=O)/C=C/c4cccc(Cl)c4)CC3=CC[C@]12O | >70.1 | 3.44 | 4.90 | >3.7 | 4.73 | > 1320 µM | >103.6
CC(=O)[C@]1(O)CC[C@@]2(O)[C@]1(C)[C@H](OC(=O)/C=C(\C)C(C)C)C[C@@H]1[C@@]3(C)CC[C@H](OC(=O)/C=C/c4ccccc4[N+](=O)[O-])CC3=CC[C@]12O | >41.9 | 4.28 | 4.66 | >29.4 | 4.43 | > 1550 µM | >71.4
CC(=O)[C@]1(O)CC[C@@]2(O)[C@]1(C)[C@H](OC(=O)/C=C(\C)C(C)C)C[C@@H]1[C@@]3(C)CC[C@H](OC(=O)/C=C/c4cccc(Br)c4)CC3=CC[C@]12O | 29.9 | 4.90 | 5.35 | 34.4 | 4.84 | 429 µM | 97
